Some results are limits rather than exact numbers.

For assay [1], the system named is Mus musculus. The assay is described as follows: Percentage of inhibition by the compound against PAF-induced mortality in mice 3 hr after intravenous administration of 1 mg/Kg. In kind it is functional. The method, boiled down:
(§1)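 Male Swiss mice given single 1 mg/kg iv dose at time 0. C-18-PAF 100 µg/kg plus propranolol 1 mg/kg injected by lateral tail vein at later times (10-40 mice/time). Deaths scored 2 h after PAF. Percentage inhibition of mortality vs vehicle (saline) controls recorded at each time.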

Assay [2] concerns Mus musculus. The assay is described as follows: Percentage of inhibition by the compound against PAF-induced mortality in mice 7 hr after intravenous administration of 1 mg/Kg. In kind it is functional. The method, boiled down:
as §1

Assay [3] concerns Mus musculus. Kind of assay: Dosage required to inhibit PAF-induced mortality in mice by 50% through oral administration. In kind it is functional. To be noted: read-out: ID50 (the source's name). The method, boiled down:
(§2)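 Male Swiss mice, 22-26 g, groups of 10. Test article given iv (10 mL/kg, saline vehicle) 5 min before, or po (20 mL/kg, 1% Tween 80) 60 min before, tail-vein C-18-PAF 100 µg/kg plus propranolol 1 mg/kg. Mortality scored 2 h after PAF; % inhibition vs vehicle controls. ID50 by linear regression, ≥4 points.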

For assay [4], the system named is Mus musculus. The assay is described as follows: Dosage required to inhibit PAF-induced mortality in mice by 50% through intravenous route. In kind it is functional. The note with it: read-out: ID50 (the source's name). The procedure, abridged: as §2
For assay [5], the system named is Canis familiaris. Kind of assay: Inhibition of PAF-induced platelet aggregation in whole blood obtained after 4 hr from dog injected with an intravenous dose of 1 mg/Kg of compound. In kind it is functional, Canis lupus familiaris. The procedure, abridged: (§3)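 Male Beagle dogs (8-12 kg) dosed once at 1 mg/kg iv. Venous blood drawn before dosing and at 4 and 6 h, anticoagulated with 3.8% citrate (1:9) and diluted 1:1 in saline.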

The species entered for another assay is Oryctolagus cuniculus. The assay is described as follows: Concentration required to inhibit PAF-induced maximum platelet aggregation in rabbit platelet-rich plasma. In kind it is functional. The procedure, abridged:
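PRP prepared by centrifugation at 250g, 10 min, 4 °C, and diluted with platelet-poor plasma (3000g, 10 min) to 3.5 × 10⁵ platelets/mm³. Aggregation triggered by C-18-PAF at 1.5 × 10^-8 M and read on a dual-channel aggregometer. IC50 from linear regression of at least four points, each the mean of one to three independent experiments.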

The subject of assay [6] is Mus musculus. The assay is described as follows: Percentage of inhibition by the compound against PAF-induced mortality in mice 5 hr after intravenous administration of 1 mg/Kg. In kind it is functional. The method, boiled down:
as §1

The next assay has as its system Rattus norvegicus. Kind of assay: Dose required to reduce the lowering of the arterial blood pressure caused by PAF by 50% after intravenous administration in rats. The assay is classed as functional. The note with it: read-out: ID50 (the source's name). The method, boiled down:
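Rats with both femoral veins catheterized, one for test compound and one for PAF (0.5 µg/kg). Compound given iv in saline (1 mL/kg) 3 min before PAF. Blood pressure monitored; % inhibition of hypotension calculated versus controls. ID50 from linear regression of at least four doses, each the mean of two or more independent experiments.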

The test system of assay [7] is Canis familiaris. Kind of assay: Inhibition of PAF-induced platelet aggregation in whole blood obtained after 6 hr from dog injected with an intravenous dose of 1 mg/Kg of compound. The assay is classed as functional, Canis lupus familiaris. The method, boiled down: as §3
Assay [8] has as its system Mus musculus. Kind of assay: Compound after an intravenous dose of 0.03 mg/Kg was tested for the inhibition of PAF-induced mortality in mice. The assay is classed as functional. The method, boiled down:
as §2

On to `Cc1nnc2n1-c1sc(CCC(=O)N3CCOCC3)cc1C(c1ccccc1Cl)=NC2` [APAFANT], for which the inhibition in vivo (in general, the drop in the measured response relative to a control, in per cent) at 1 mg/kg was determined as 55% in the assay on Mus musculus [1], 31% with Mus musculus [2] and 27% with Mus musculus [6]. Moreover, the values for the ED50 in the assay on Mus musculus [3], in the assay on Mus musculus [4] and in the assay with Rattus norvegicus were 1.24 mg/kg, 0.084 mg/kg and 0.17 mg/kg, respectively. Besides, the Inhibition (usually the change of the read-out against control, counted positive when it falls) turned out to be 100% in the assay on Canis familiaris [5] and 55% with Canis familiaris [7]. In the assay listed under Oryctolagus cuniculus, half-maximal inhibition (IC50) required 0.091 µM.
Turning to `Cc1nc2cnccc2n1CC1CCN(C(=O)CC(O)(c2ccccc2)C(F)(F)F)CC1` (centres undefined), the inhibition in vivo at 1 mg/kg with Mus musculus [2] came out at 70%; in the assay with Mus musculus [6], 90%. Also, the ED50 with Mus musculus [3] stood at 0.032 mg/kg; in the assay on Mus musculus [4], 0.0029 mg/kg. Also, in the assay filed under Oryctolagus cuniculus, the IC50 (commonly the concentration needed to halve the response being measured) came out at 0.036 µM.
`Cc1nc2cnccc2n1CC1CCN(C(=O)N[C@H](C)c2ccccc2)CC1`: the inhibition in vivo at 1 mg/kg in the assay with Mus musculus [2] was determined as 22%; in the assay on Mus musculus [6], 56%. Besides, the values for the ED50 in the assay on Mus musculus [3] and with Mus musculus [4] were 1 mg/kg and 0.0047 mg/kg, respectively. Further, the Inhibition in the assay with Canis familiaris [5] amounted to 100%; in the assay with Canis familiaris [7] it was 77%. The IC50 in the assay listed under Oryctolagus cuniculus came to 0.013 µM.
In the case of `Cc1nc2cnccc2n1CC1CCN(C(=O)CC(C)(O)c2ccccc2)CC1` (centres undefined), the values for the inhibition in vivo at 1 mg/kg in the assay with Mus musculus [2] and in the assay on Mus musculus [6] were 60% and 80%, respectively. Besides, the results for the ED50 in the assay on Mus musculus [3] and in the assay with Mus musculus [4] were 1 mg/kg and 0.0029 mg/kg, respectively. The results for the Inhibition in the assay on Canis familiaris [5] and in the assay with Canis familiaris [7] were 59% and 43%, respectively. This compound yielded an IC50 in the assay listed under Oryctolagus cuniculus of 0.0069 µM.
As for `Cc1ncccc1C(C#N)N1CCN(C(=O)CNC(c2ccccc2)c2ccccc2)CC1` (centres undefined), the inhibition in vivo at 1 mg/kg was 30% in the assay on Mus musculus [1] and 15% with Mus musculus [6]. The ED50 worked out at 0.3 mg/kg in the assay with Mus musculus [3], 0.009 mg/kg with Mus musculus [4] and 0.021 mg/kg with Rattus norvegicus. In the assay on Canis familiaris [5], this compound showed an Inhibition of 39%. In the assay listed under Oryctolagus cuniculus, this compound had an IC50 of 0.04 µM.
Consider `COc1ccccc1N(C)CC(=O)N1CCC(Cn2c(C)nc3cnccc32)CC1`, for which the inhibition in vivo at 1 mg/kg in the assay with Mus musculus [2] was determined as 70%; with Mus musculus [6], 90%. For the same compound, the values for the ED50 with Mus musculus [3], in the assay with Mus musculus [4] and with Rattus norvegicus were above 1 mg/kg, 0.0066 mg/kg and 0.063 mg/kg, respectively. Moreover, the figures for the Inhibition with Canis familiaris [5] and in the assay on Canis familiaris [7] were 100% and 87%, respectively. Besides, inhibition in the assay filed under Oryctolagus cuniculus was half-maximal at 0.014 µM (IC50).
Take `Cc1nc2cnccc2n1CC1CCN(C(=O)CC(c2ccccc2)c2ccccc2)CC1`: the inhibition in vivo at 1 mg/kg in the assay on Mus musculus [1], with Mus musculus [2] and in the assay with Mus musculus [6] was 100% each time. Further, the ED50 was 0.092 mg/kg in the assay on Mus musculus [3] and 0.0008 mg/kg in the assay on Mus musculus [4]. In addition, the Inhibition in the assay with Canis familiaris [5] and in the assay on Canis familiaris [7] was 100% throughout. In the assay filed under Oryctolagus cuniculus, this compound registered an IC50 of 0.0076 µM.
`Cc1nc2cnccc2n1CC1CCN(C(=O)CC(C)(C)c2ccccc2)CC1`: the inhibition in vivo at 1 mg/kg worked out at 50% in the assay with Mus musculus [2] and 88% in the assay with Mus musculus [6]. The ED50 with Mus musculus [3] turned out to be 1 mg/kg; in the assay with Mus musculus [4], 0.0027 mg/kg. In addition, the Inhibition with Canis familiaris [5] and in the assay on Canis familiaris [7] was 100% each time. Also, the midpoint of inhibition in the assay filed under Oryctolagus cuniculus, the IC50, lay at 0.0067 µM.
As for `CCOC(=O)[C@H](CC(C)C)N(C)S(=O)(=O)c1ccc(Cn2c(C)nc3cnccc32)cc1` [LEXIPAFANT], the inhibition in vivo at 1 mg/kg in the assay on Mus musculus [1] was 100%; in the assay on Mus musculus [2], 56%; with Mus musculus [6], 95%. The ED50 is 0.11 mg/kg in the assay with Mus musculus [3], 0.0021 mg/kg in the assay with Mus musculus [4] and 0.0037 mg/kg in the assay on Rattus norvegicus. Besides, the Inhibition with Canis familiaris [5] and in the assay on Canis familiaris [7] was 100% each time. Also, inhibition in the assay filed under Oryctolagus cuniculus was half-maximal at 0.0036 µM (IC50).
`CCOC(=O)C(CC(=O)N1CCC(Cn2c(C)nc3cnccc32)CC1)c1ccccc1` (centres undefined): at 0.03 mg/kg the inhibition in vivo in the assay on Mus musculus [8] was 45%. The compound also displayed an IC50 in the assay listed under Oryctolagus cuniculus of 0.012 µM. Besides, the ED50 with Rattus norvegicus is 0.17 mg/kg.
For `COC/C(=C\C(=O)N1CCC(Cn2c(C)nc3cnccc32)CC1)c1ccccc1`, the results for the ED50 in the assay on Mus musculus [3], with Mus musculus [4] and with Rattus norvegicus were above 1 mg/kg, 0.0079 mg/kg and 0.022 mg/kg, respectively. Moreover, the IC50 in the assay listed under Oryctolagus cuniculus is 0.018 µM.

Values taken from ChEMBL document CHEMBL1129690, “Design, synthesis, and structure-activity relationship studies of novel 1-[(1-acyl-4-piperidyl)methyl]-1H-2- methylimidazo[4,5-c]pyridine derivatives as potent, orally active platelet-activating factor antagonists” (J Med Chem, 1996).
